System: HEK-293T
Assay: Multiplex assay against HEK293T
Assay type: toxicity, cell-based
Settings: human
Procedure, shortened: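 Live cells carried four stains from seeding: Hoechst33342, BioTracker Green Microtubule Cytoskeleton Dye, MitoTracker Red and Annexin V Alexa Fluor 680. They were imaged on a CQ1 microscope at 37°C and 5% CO2 after compound addition. Using CellPathfinder machine-learning gating, cells were split into Hoechst high-intensity objects or normal cells, normal cells into healthy, pyknosed or fragmented nuclei, and pyknosed cells into mitotic or apoptotic; tubulin, mitochondrial-mass and membrane-permeability phenotypes are per cents of healthy-nucleus cells.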

[1] = 12 h, 1 µM, compound concentration 1 uM, replicate 1
[2] = 12 h, 1 µM, compound concentration 1 uM, replicate 2
[3] = 12 h, 10 µM, compound concentration 10 uM, replicate 1
[4] = 12 h, 10 µM, compound concentration 10 uM, replicate 2
[5] = 24 h, 1 µM, compound concentration 1 uM, replicate 1
[6] = 24 h, 1 µM, compound concentration 1 uM, replicate 2
[7] = 24 h, 10 µM, compound concentration 10 uM, replicate 1
[8] = 24 h, 10 µM, compound concentration 10 uM, replicate 2
[9] = 48 h, 1 µM, compound concentration 1 uM, replicate 1
[10] = 48 h, 1 µM, compound concentration 1 uM, replicate 2
[11] = 48 h, 10 µM, compound concentration 10 uM, replicate 1
[12] = 48 h, 10 µM, compound concentration 10 uM, replicate 2

## O=C(O)c1cc2ccccc2c(Cc2c(O)c(C(=O)O)cc3ccccc23)c1O [PAMOIC ACID]
[1]
  Population Apoptotic (%): 30%
  Population Fragmented Nuclei (%): 9%
  Population Healthy Nuclei (%): 77%
  Population Hoechst High Intensity Objects (%): 7%
  Population Membrane Permeable-Phenotype (%): 0%
  Population Mitochondria Different-Phenotype (%): 38%
  Population Mitotic Cells (%): 69%
  Population Normal (%): 92%
  Population Pyknosed Nuclei (%): 12%
  Population Tubulin-Different-Phenotype (%): 23%
  Total Cell Count: 432
[2]
  Population Apoptotic (%): 58%
  Population Fragmented Nuclei (%): 7%
  Population Hoechst High Intensity Objects (%): 6%
  Population Mitochondria Different-Phenotype (%): 60%
  Population Mitotic Cells (%): 41%
  Population Normal (%): 93%
  Population Pyknosed Nuclei (%): 15%
  Population Tubulin-Different-Phenotype (%): 21%
  Total Cell Count: 303
[3]
  Population Apoptotic (%): 34%
  Population Fragmented Nuclei (%): 8%
  Population Healthy Nuclei (%): 79%
  Population Hoechst High Intensity Objects (%): 8%
  Population Membrane Permeable-Phenotype (%): 0%
  Population Mitochondria Different-Phenotype (%): 44%
  Population Mitotic Cells (%): 65%
  Population Normal (%): 91%
  Population Pyknosed Nuclei (%): 12%
  Population Tubulin-Different-Phenotype (%): 34%
  Total Cell Count: 446
[4]
  Population Apoptotic (%): 52%
  Population Fragmented Nuclei (%): 4%
  Population Healthy Nuclei (%): 81%
  Population Mitochondria Different-Phenotype (%): 55%
  Population Mitotic Cells (%): 47%
  Population Pyknosed Nuclei (%): 13%
  Population Tubulin-Different-Phenotype (%): 26%
  Total Cell Count: 275
[5]
  Population Apoptotic (%): 29%
  Population Fragmented Nuclei (%): 8%
  Population Healthy Nuclei (%): 78%
  Population Hoechst High Intensity Objects (%): 6%
  Population Membrane Permeable-Phenotype (%): 1%
  Population Mitochondria Different-Phenotype (%): 22%
  Population Mitotic Cells (%): 70%
  Population Normal (%): 93%
  Population Pyknosed Nuclei (%): 12%
  Population Tubulin-Different-Phenotype (%): 16%
  Total Cell Count: 559
[6]
  Population Apoptotic (%): 40%
  Population Fragmented Nuclei (%): 5%
  Population Healthy Nuclei (%): 86%
  Population Membrane Permeable-Phenotype (%): 0%
  Population Mitochondria Different-Phenotype (%): 39%
  Population Mitotic Cells (%): 59%
  Population Pyknosed Nuclei (%): 7%
  Total Cell Count: 378
[7]
  Population Apoptotic (%): 29%
  Population Fragmented Nuclei (%): 9%
  Population Healthy Nuclei (%): 75%
  Population Hoechst High Intensity Objects (%): 5%
  Population Membrane Permeable-Phenotype (%): 0%
  Population Mitochondria Different-Phenotype (%): 27%
  Population Mitotic Cells (%): 70%
  Population Normal (%): 94%
  Population Pyknosed Nuclei (%): 14%
  Population Tubulin-Different-Phenotype (%): 22%
  Total Cell Count: 592
[8]
  Population Apoptotic (%): 41%
  Population Fragmented Nuclei (%): 5%
  Population Healthy Nuclei (%): 79%
  Population Hoechst High Intensity Objects (%): 7%
  Population Mitochondria Different-Phenotype (%): 43%
  Population Mitotic Cells (%): 58%
  Population Normal (%): 92%
  Population Pyknosed Nuclei (%): 15%
  Population Tubulin-Different-Phenotype (%): 18%
  Total Cell Count: 365
[9]
  Population Apoptotic (%): 18%
  Population Fragmented Nuclei (%): 11%
  Population Healthy Nuclei (%): 81%
  Population Hoechst High Intensity Objects (%): 2%
  Population Membrane Permeable-Phenotype (%): 1%
  Population Mitochondria Different-Phenotype (%): 13%
  Population Mitotic Cells (%): 81%
  Population Normal (%): 97%
  Population Pyknosed Nuclei (%): 7%
  Population Tubulin-Different-Phenotype (%): 10%
  Total Cell Count: 998
[10]
  Population Apoptotic (%): 48%
  Population Fragmented Nuclei (%): 8%
  Population Healthy Nuclei (%): 84%
  Population Hoechst High Intensity Objects (%): 7%
  Population Membrane Permeable-Phenotype (%): 0%
  Population Mitochondria Different-Phenotype (%): 27%
  Population Mitotic Cells (%): 51%
  Population Normal (%): 92%
  Population Pyknosed Nuclei (%): 6%
  Population Tubulin-Different-Phenotype (%): 11%
  Total Cell Count: 494
[11]
  Population Apoptotic (%): 24%
  Population Fragmented Nuclei (%): 13%
  Population Healthy Nuclei (%): 79%
  Population Hoechst High Intensity Objects (%): 3%
  Population Membrane Permeable-Phenotype (%): 0%
  Population Mitochondria Different-Phenotype (%): 18%
  Population Mitotic Cells (%): 75%
  Population Normal (%): 96%
  Population Pyknosed Nuclei (%): 7%
  Population Tubulin-Different-Phenotype (%): 10%
  Total Cell Count: 879
[12]
  Population Apoptotic (%): 36%
  Population Fragmented Nuclei (%): 11%
  Population Healthy Nuclei (%): 82%
  Population Hoechst High Intensity Objects (%): 7%
  Population Mitochondria Different-Phenotype (%): 27%
  Population Mitotic Cells (%): 64%
  Population Normal (%): 92%
  Population Pyknosed Nuclei (%): 5%
  Population Tubulin-Different-Phenotype (%): 12%
  Total Cell Count: 517

From ChEMBL document CHEMBL5058577, “EUbOPEN Chemogenomics Library 2 (Multiplex)” (2022)
